In one data set the test system is OVCAR-5. Kind of data set: Growth inhibition of human OVCAR5 cells after 48 hrs by sulforhodamine B assay. In kind it is functional. The note with it: OVCAR-5, 48 h. The method in brief:
(§1)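 Cells were plated at 5000–40,000 cells/well, depending on doubling time, and preincubated 24 h at 37 °C in 5% CO2. Time-zero plates were TCA-fixed at drug addition. Compounds were dissolved in DMSO and tested at five concentrations (10-fold or ½-log dilutions) for 48 h. Cells were fixed with cold TCA, stained with 0.4% sulforhodamine B and read at 515 nm. GI50 was taken as the concentration giving 50% growth.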

A further data set deals with OVCAR-4. In words: Growth inhibition of human OVCAR4 cells after 48 hrs by sulforhodamine B assay. In kind it is functional. The settings on record: OVCAR-4, 48 h. The procedure, abridged:
as §1
(The SRB assay estimates cell density from bound dye.)

The next data set relates to T47D. Kind of data set: Growth inhibition of human T47D cells after 48 hrs by sulforhodamine B assay. In kind it is functional. The procedure, abridged:
as §1

A further data set has as its system MDA-MB-435. Kind of data set: Growth inhibition of human MDA-MB-435 cells after 48 hrs by sulforhodamine B assay. The format is functional. The note with it: MDA-MB-435, 48 h. The procedure, abridged: as §1
In the next data set the test system is OVCAR-8. Kind of data set: Growth inhibition of human OVCAR8 cells after 48 hrs by sulforhodamine B assay. The note with it: OVCAR-8, 48 h. In kind it is functional. The procedure, abridged:
as §1

The next data set has as its system BT-549. In words: Growth inhibition of human BT549 cells after 48 hrs by sulforhodamine B assay. In kind it is functional. The note with it: BT-549, 48 h. The procedure, abridged: as §1
Data set [1] is described as follows: Growth inhibition of human Hs 578T cells after 48 hrs by sulforhodamine B assay. In kind it is functional. The method in brief: as §1
A further data set deals with SK-OV-3. Kind of data set: Growth inhibition of human SKOV3 cells after 48 hrs by sulforhodamine B assay. The note with it: SK-OV-3, 48 h. In kind it is functional. The method in brief: as §1
Another data set relates to MDA-MB-231. Kind of data set: Growth inhibition of human MDA-MB-231cells after 48 hrs by sulforhodamine B assay. In kind it is functional. The note with it: MDA-MB-231, 48 h. The method in brief: as §1
The test system of the next data set is IGROV-1. Kind of data set: Growth inhibition of human IGROV1 cells after 48 hrs by sulforhodamine B assay. The format is functional. The note with it: IGROV-1, 48 h. The procedure, abridged: as §1
The test system of a further data set is OVCAR-3. Kind of data set: Growth inhibition of human OVCAR3 cells after 48 hrs by sulforhodamine B assay. The note with it: OVCAR-3, 48 h. The format is functional. The procedure, abridged: as §1
In the next data set the test system is MDA-N. Kind of data set: Growth inhibition of human MDA-N cells after 48 hrs by sulforhodamine B assay. In kind it is functional. The procedure, abridged:
as §1

In the next data set the test system is NCI/ADR-RES. Kind of data set: Growth inhibition of human NCI/ADR-RES cells after 48 hrs by sulforhodamine B assay. The format is functional. The method in brief: as §1
The next data set relates to MCF7. In words: Growth inhibition of human MCF7 cells after 48 hrs by sulforhodamine B assay. The format is functional. The note with it: MCF7, 48 h. The procedure, abridged:
as §1

Data set [2] can be described thus: Acute toxicity in mouse after 24 hrs. The format is organism-based. The note with it: in vivo. The procedure, abridged: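 Adult mice of both sexes, acclimatized 1 week (12 h light/dark, 21–23 °C), fasted 12 h before dosing. 30 mice in 6 groups of 5 each got a single oral gavage dose, at different dose levels, of a fine-powder aqueous suspension. LD50 was determined, with values as group means of five mice.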

For data set [3], the system named is Rattus norvegicus. In words: Antiestrogenic activity in Sprague-Dawley rat assessed as reduction in estradiol induced uterine weight upto 0.06 ug, po after 8 days. The format is functional. Also on record: scale not given: the % may be the effect or the level left. The method in brief: (§2)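 Immature ovariectomized female Sprague-Dawley rats (~55 g), groups of 12. Estradiol 0.03–0.05 given s.c. daily for 7 days, with test compound or letrozole reference at various doses up to 0.06 per animal, given orally in 0.5% carboxymethylcellulose. Controls received estradiol alone. Uterine weights were taken on day 8 and group means expressed as % reduction versus estradiol-only controls. Potency was taken relative to letrozole.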

Data set [4] deals with Rattus norvegicus. Kind of data set: Antiestrogenic activity in Sprague-Dawley rat assessed as reduction in estradiol induced uterine weight 0.06 ug, po after 8 days relative to letrozole. The format is functional. The procedure, abridged:
as §2

We go through five compounds from ChEMBL document CHEMBL1629506, “Design, synthesis and structure-activity relationship study of novel pyrazole-based heterocycles as potential antitumor agents” (Eur J Med Chem, 2010).

For orientation: GI50 means the concentration that inhibits growth by half. What is called LD50 is the dose at which mortality reaches 50%.

`N#Cc1c(-c2nnc(-c3ccccc3)c3nn(-c4ccc(Cl)cc4)cc23)nn(-c2ccccc2)c1-c1ccccc1`: the GI50 stood at 8.94 µM in the data set with OVCAR-5; 5.49 µM in the data set on OVCAR-4; 38 µM in the data set on T47D; 23.8 µM in the data set on MDA-MB-435; 9.23 µM in the data set with OVCAR-8; 38.8 µM in the data set on BT-549. Further, the GI50 in [1] is 16.8 µM; in the data set with SK-OV-3, greater than 100 µM; in the data set with MDA-MB-231, 6.42 µM; in the data set on IGROV-1, 93.4 µM; in the data set on OVCAR-3 it was greater than 100 µM; in the data set with MDA-N it was 63.8 µM. Further, the GI50 stood at 2.28 µM in the data set on NCI/ADR-RES and 43.8 µM in the data set on MCF7.

In the case of `N#Cc1c(-c2nnc(-c3nn(-c4ccccc4)c(-c4ccccc4)c3C#N)c3nn(-c4ccccc4)cc23)nn(-c2ccccc2)c1-c1ccccc1`, the GI50 is 9.12 µM with OVCAR-5; 7.46 µM in the data set with OVCAR-4; 81 µM in the data set on T47D; greater than 100 µM in the data set on MDA-MB-435; 9.82 µM in the data set with OVCAR-8; 11.8 µM with BT-549. Further, the GI50 in data set [1] is 94.4 µM; in the data set with SK-OV-3, 5.72 µM; with MDA-MB-231 it was 52.4 µM; with IGROV-1 it was 13.3 µM; in the data set on OVCAR-3, 7.26 µM; in the data set on MDA-N, greater than 100 µM. The GI50 came out at 24.5 µM with NCI/ADR-RES and 17.8 µM with MCF7. For the same compound, the LD50 at 24 h in data set [2] is 222 mg/kg. Besides, the Activity in the data set with Rattus norvegicus [3] was found to be 34.87%. Moreover, the potency ratio vs letrozole in the data set on Rattus norvegicus [4] stood at 1.61.

For `CC(=O)c1nn(-c2ccccc2)cc1C(=O)c1nn(-c2ccccc2)c(-c2ccccc2)c1C#N`, the GI50 is 34.8 µM with OVCAR-5; 69.8 µM in the data set with OVCAR-4; 36.8 µM in the data set on T47D; greater than 100 µM in the data set with MDA-MB-435; 62.8 µM in the data set on OVCAR-8; greater than 100 µM with BT-549. Further, the GI50 is 6.46 µM in data set [1]; 39.8 µM in the data set on SK-OV-3; greater than 100 µM in the data set with MDA-MB-231; 96.8 µM with IGROV-1; 66.8 µM with OVCAR-3; 0.077 µM in the data set on MDA-N. Further, the results for the GI50 in the data set on NCI/ADR-RES and with MCF7 were greater than 100 µM and 25.7 µM, respectively. In [2], this compound registered an LD50 at 24 h of 324 mg/kg. The Activity with Rattus norvegicus [3] is reported as 32.45%. In addition, in the data set with Rattus norvegicus [4], the potency ratio vs letrozole stood at 1.49.

As for `N#Cc1c(-c2nnc(-c3ccccc3)c3cn(-c4ccccc4)nc23)nn(-c2ccccc2)c1-c1ccccc1`, the GI50 in the data set with OVCAR-5 is greater than 100 µM; in the data set with OVCAR-4 it was 63 µM; in the data set with T47D it was 21.8 µM; with MDA-MB-435, 31.8 µM; in the data set with OVCAR-8, 68 µM; in the data set on BT-549, 21.8 µM. Besides, the GI50 turned out to be 31.8 µM in [1]; 32.8 µM in the data set on SK-OV-3; 8.84 µM with MDA-MB-231; 94.8 µM in the data set with IGROV-1; 93.8 µM in the data set on OVCAR-3; 31.2 µM with MDA-N. Besides, the values for the GI50 in the data set with NCI/ADR-RES and in the data set on MCF7 were greater than 100 µM and 9.53 µM, respectively. Moreover, the Activity with Rattus norvegicus [3] worked out at 32.59%.

With `CCOC(=O)c1nn(-c2ccccc2)cc1C(=O)c1nn(-c2ccccc2)c(-c2ccccc2)c1C#N`, the GI50 in the data set on OVCAR-4 is greater than 100 µM; in the data set on T47D, greater than 100 µM; in the data set with MDA-MB-435, greater than 100 µM; in the data set with OVCAR-8, greater than 100 µM; in the data set on BT-549, 31.8 µM; in the data set on IGROV-1, greater than 100 µM. Also, the GI50 in the data set with MDA-N was 38.4 µM; in the data set with NCI/ADR-RES, greater than 100 µM; in the data set on MCF7, 5.49 µM. In [2], this compound showed an LD50 at 24 h of 122 mg/kg. Moreover, the Activity in the data set on Rattus norvegicus [3] was 23.98%. Also, the potency ratio vs letrozole in the data set on Rattus norvegicus [4] was found to be 1.1.
